An excerpt weighted towards active compounds, which were near 3.1% of everything screened.
SENP6 inh – SENP6 protease inhibitors, primary screen, biochemical, luminescence, uHTS | hit rate 1.8% among 330,000 | inhibition, % at 10 µM | AID 2599, 2010 | Sentrin-specific protease 6 (Homo sapiens), Q9GZR1 | Recombinant SENP6 catalytic domain, aminoluciferin luminescence;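 active = inhibition above about 50% at the single tested dose, limit read from the data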
Apaf1 inhib – inhibitors of human Apaf-1 apoptosome, primary screen, biochemical, DEVD-Rh110 fluorescence, uHTS | Apoptotic protease-activating factor 1 (Homo sapiens), O14727 | reconstituted apoptosome caspase-3 activity | inhibition, % at 20 µM | hit rate 0.71% among 330,000 | AID 489030, 2010; active = inhibition of at least 40% at 20 µM
Target sequence (O14727 whole entry, looked up): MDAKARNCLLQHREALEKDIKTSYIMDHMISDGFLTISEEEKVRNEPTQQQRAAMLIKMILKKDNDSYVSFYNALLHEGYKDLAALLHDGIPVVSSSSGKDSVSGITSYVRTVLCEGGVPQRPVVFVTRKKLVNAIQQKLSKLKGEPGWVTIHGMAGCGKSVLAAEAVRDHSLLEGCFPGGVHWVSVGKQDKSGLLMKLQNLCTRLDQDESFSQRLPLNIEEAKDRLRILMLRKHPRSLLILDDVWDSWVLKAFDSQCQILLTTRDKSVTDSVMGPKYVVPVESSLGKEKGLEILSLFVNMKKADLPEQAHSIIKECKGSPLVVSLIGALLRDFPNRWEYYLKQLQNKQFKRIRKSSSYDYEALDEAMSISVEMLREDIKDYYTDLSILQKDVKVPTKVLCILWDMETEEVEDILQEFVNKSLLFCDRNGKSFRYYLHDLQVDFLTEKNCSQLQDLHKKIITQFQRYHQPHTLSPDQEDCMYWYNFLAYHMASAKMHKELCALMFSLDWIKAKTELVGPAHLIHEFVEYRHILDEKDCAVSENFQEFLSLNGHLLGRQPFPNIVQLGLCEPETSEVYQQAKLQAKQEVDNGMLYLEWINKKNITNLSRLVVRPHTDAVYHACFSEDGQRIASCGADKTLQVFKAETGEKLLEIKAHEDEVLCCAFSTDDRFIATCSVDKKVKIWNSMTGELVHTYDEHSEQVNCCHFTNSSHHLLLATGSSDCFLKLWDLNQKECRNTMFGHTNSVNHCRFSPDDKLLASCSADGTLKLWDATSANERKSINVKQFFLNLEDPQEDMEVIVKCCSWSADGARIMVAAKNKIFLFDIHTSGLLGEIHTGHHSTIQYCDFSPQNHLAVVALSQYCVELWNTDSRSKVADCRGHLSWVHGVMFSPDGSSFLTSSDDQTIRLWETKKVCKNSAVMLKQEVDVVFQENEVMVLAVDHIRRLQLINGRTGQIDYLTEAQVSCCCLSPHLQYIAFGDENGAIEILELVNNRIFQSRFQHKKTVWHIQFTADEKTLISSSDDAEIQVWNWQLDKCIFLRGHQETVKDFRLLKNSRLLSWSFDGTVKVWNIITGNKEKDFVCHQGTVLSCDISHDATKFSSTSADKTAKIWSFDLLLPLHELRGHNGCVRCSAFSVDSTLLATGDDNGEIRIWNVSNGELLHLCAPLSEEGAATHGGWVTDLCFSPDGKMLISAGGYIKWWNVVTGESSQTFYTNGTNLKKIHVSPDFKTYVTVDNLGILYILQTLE
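Material: cell-free apoptosome with Apaf-1, procaspase-3 and caspase-9; Buffer or medium: Hepes pH 7.5 with detergent and BSA; Reagent: cytochrome c trigger plus (Z-DEVD)2-Rh110 caspase-3 substrate; Times: compound with Apaf-1, dATP, procaspase-3 30 min, then 50 min reaction, room temperature; Technique: Rh110 fluorescence intensity.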
SENP8 block-1 – human SENP8 protease inhibitors, primary screen, biochemical, fluorescence, Nedd8 protein substrate, uHTS. inhibition, % at 20 µM. Sentrin-specific protease 8 (Homo sapiens), Q96LD8. recombinant SENP8. hit rate 0.64% among 360,000; in the data active = inhibition mostly above about 40%, no sharp cut-off; inactive = mostly below about 27%
SENP7 block – SENP7 protease inhibitors, primary screen, biochemical, luminescence, uHTS; Sentrin-specific protease 7 (Homo sapiens), Q9BQF6; recombinant SENP7, Z-RLRGG-aminoluciferin luminescence, 40 min; inhibition, % at 5 µM; hit rate 1.5% among 330,000; AID 434973, 2010;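 active = inhibition above about 50% at the single test dose, limit read from the data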
UBC13 inh – UBC13 polyubiquitin chain formation inhibitors, primary screen, biochemical, TR-FRET, uHTS. inhibition, % at 20 µM. hit rate 0.47% among 330,000; in the data active = inhibition above about 45%, passing the limit was not always enough; inconclusive = no clear call, values can overlap the other calls
SENP8 block-2 – SENP8 protease inhibitors, primary screen, biochemical, luminescence; purified SENP8, Z-RLRGG-aminoluciferin cleavage; inhibition, % at 10 µM; hit rate 1.2% among 330,000; AID 2540, 2010; in the data active = inhibition above about 50%
A number is an active result; ! = repeats disagree.

Screening CC(=O)NC1=C(N2CC2C)C(=O)C(NC(C)=O)=C(N2CC2C)C1=O (stereo not drawn) returned SENP8 block-1 65.
For c1ccc(CN2COC3CCCCCC32)cc1 (stereo not drawn) the results were SENP8 block-1 inactive.
Screening Nc1ccc(N=Nc2ccccc2)cc1 returned SENP6 inh inactive, Apaf1 inhib inactive, SENP8 block-1 inactive, SENP7 block inactive, UBC13 inh inactive and SENP8 block-2 inactive.
Screening COC(COC(N)=O)C1=C(N2CC2)C(=O)C(C)=C(N2CC2)C1=O (stereo not drawn) returned SENP8 block-1 inactive.
For COc1cc(O)c(C(=O)O)c(-c2cc(O)c(O)cc2C)c1 the results were SENP6 inh inactive, Apaf1 inhib inactive, SENP8 block-1 66, SENP7 block inactive, UBC13 inh inactive and SENP8 block-2 inactive.
Screening O=C1NC(=O)C(=Cc2ccc(N3CCN(C(=O)c4ccccc4)CC3)c([N+](=O)[O-])c2)C(=O)N1 returned SENP6 inh inactive, Apaf1 inhib inactive, SENP8 block-1 41, SENP7 block inactive, UBC13 inh inactive and SENP8 block-2 inactive.
Screening C/C(CC(c1ccccc1)c1c(O)c2ccccc2oc1=O)=N\Nc1ccc([N+](=O)[O-])cc1[N+](=O)[O-] (stereo not drawn) returned SENP6 inh 94.6, Apaf1 inhib inactive, SENP8 block-1 inactive, SENP7 block inactive, UBC13 inh inactive and SENP8 block-2 inactive.
Screening O=C(Nc1cc(Cl)cc(Cl)c1)N1Cc2ccccc2-n2nncc2C1 returned SENP8 block-1 inactive.
For C[C@]12CC[C@@H]3c4ccc(O)c(O)c4CC[C@H]3[C@@H]1CC[C@@H]2O the results were SENP6 inh inactive, Apaf1 inhib inactive, SENP8 block-1 45.1, SENP7 block inactive, UBC13 inh inactive and SENP8 block-2 inactive.
Screening O=C(COC(=O)c1cc(Br)cc(Br)c1O)NC12CC3CC(CC(C3)C1)C2 returned SENP8 block-1 inactive.
For CCOC(=O)[C@]12Cc3cc(C)ccc3[C@H]1N(C1CCCCC1)C(=O)c1cc(OC)ccc12 the results were SENP8 block-1 inactive.
`CCN1/C(=C/C=C/C2=[N+](CC)c3ccccc3C2(C)C)C(C)(C)c2ccccc21` gave SENP8 block-1 41.2.
`O=C1NC(=O)C(=Cc2ccc(Oc3ccc([N+](=O)[O-])cc3)cc2)C(=O)N1` gave SENP6 inh inactive, Apaf1 inhib 43, SENP8 block-1 inactive, SENP7 block inactive, UBC13 inh inactive and SENP8 block-2 inactive.
`Nc1c(C(=O)NCc2ccco2)c2nc3ccccc3nc2n1CCN1CCOCC1` gave SENP6 inh inactive, Apaf1 inhib 44, SENP8 block-1 inactive, SENP7 block inactive, UBC13 inh inactive and SENP8 block-2 inactive.
`c1ccc(-c2[nH]c[n+](CC3CO3)c2-c2ccccc2)cc1` (stereo not drawn) gave SENP6 inh inactive, Apaf1 inhib 51, SENP7 block inactive, UBC13 inh inactive and SENP8 block-2 inactive.
Screening C[C@]12CCC3C(CC[C@@H]4[C@H]5O[C@H]5CC[C@]34C)C1CC[C@@H]2O (stereo partly drawn) returned SENP8 block-1 inactive.
COc1ccc2c(c1)C1(C(=O)O)CC=CCC1(C(=O)O)C2 (stereo not drawn) was read as SENP8 block-1 inactive.
`O=C1C2CC(CN3CCCCC23)C2CCCCN12` (stereo not drawn) gave SENP8 block-1 inactive.
Fc1cccc(-c2ccc3c(c2)CNCc2cnnn2-3)c1 was read as SENP8 block-1 inactive.
For CN[C@@H]1C[C@@H](c2ccc(Cl)c(Cl)c2)c2ccccc21 the results were SENP6 inh inactive, Apaf1 inhib inactive, SENP7 block inactive, UBC13 inh 46 and SENP8 block-2 inactive.
COc1c(C=C2C(=O)NC(=O)NC2=O)c(CCN(C)C(=O)c2ccccc2)cc2c1OCO2 was read as SENP6 inh inactive, Apaf1 inhib inactive, SENP8 block-1 44, SENP7 block inactive, UBC13 inh inactive and SENP8 block-2 inactive.
COc1ccc(CC2=NCCc3cc(OC)c(OC)cc32)cc1OC was read as SENP8 block-1 inactive.
Screening COc1ccccc1N1C(=O)NC(=O)/C(=C/c2ccc([N+](=O)[O-])s2)C1=O returned SENP6 inh inactive, Apaf1 inhib inactive, SENP7 block inactive, UBC13 inh inactive and SENP8 block-2 inactive.
For Nc1cncc(C(=O)O)c1 the results were SENP6 inh inactive, Apaf1 inhib 40.8!, SENP8 block-1 inactive, SENP7 block inactive, UBC13 inh inactive and SENP8 block-2 inactive.
`CCCC(=O)NC1=C(N2CC2)C(=O)C(NC(=O)CCC)=C(N2CC2)C1=O` gave SENP8 block-1 66.
Cc1cc(C)n(-c2ccc(NN=C(C#N)C#N)cc2)n1 was read as SENP6 inh 92, Apaf1 inhib inactive, SENP8 block-1 inactive, SENP7 block 90, UBC13 inh inactive and SENP8 block-2 90.
`CCCNC(=O)c1c(N)n(Cc2ccco2)c2nc3ccccc3nc12` gave SENP6 inh inactive, Apaf1 inhib 40, SENP7 block inactive, UBC13 inh inactive and SENP8 block-2 inactive.
Screening Clc1ccc(C[n+]2c(-c3ccccc3)cc(-c3ccccc3)cc2-c2ccccc2)cc1 returned SENP6 inh inactive, Apaf1 inhib 52, SENP8 block-1 inactive, SENP7 block inactive, UBC13 inh 47 and SENP8 block-2 inactive.
For O=C1NC(=O)C(C2CCOC2=O)N1 (stereo not drawn) the results were SENP8 block-1 inactive.
For C[C@@]12CC[C@@H](c3cc4c(cc3C1)OCO4)N2c1ccccc1 the results were SENP8 block-1 inactive.
Screening O=c1[nH]c2ccccc2n1C1CCN(C(CCc2ccccc2)c2nnnn2-c2ccc3c(c2)OCCO3)CC1 (stereo not drawn) returned SENP8 block-1 inactive.
`C[N+]1(C)[C@@H]2CC[C@H]1CC(OC(=O)[C@@H](CO)c1ccccc1)C2` (stereo partly drawn) gave SENP6 inh inactive, Apaf1 inhib 70, SENP8 block-1 inactive, SENP7 block inactive, UBC13 inh inactive and SENP8 block-2 inactive.
`CCC(CO)NC(=O)C1C=C2c3cccc4[nH]cc(c34)CC2N(C)C1` (stereo not drawn) gave SENP6 inh inactive, Apaf1 inhib inactive, SENP8 block-1 inactive, SENP7 block inactive, UBC13 inh inactive and SENP8 block-2 inactive.
